Source: ChEMBL document CHEMBL1147407, “The design and synthesis of novel inhibitors of NADH:ubiquinone oxidoreductase” (Bioorg Med Chem Lett, 2004)

Legend:
[1] = Inhibition of NADH:ubiquinone oxidoreductase from house fly (Musca domestica) flight muscles; assay type: tissue-based, Muscle tissue
In short: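 House fly flight-muscle complex I. Activity was measured as NADH oxidation, followed photometrically at 340 nm, with n-decylubiquinone as the electron acceptor.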

[2] = system: Tetranychus urticae; test: Acaricidal activity of a compound (300 p.p.m.) was evaluated against Tetranychus urticae infected on bean plants; assay type: functional

| Structure (SMILES) | IC50 [1] [nM] | Activity [2] [%] |
| --- | --- | --- |
| CC(C)(C)c1ccc(CSc2cc(=O)c3ccccc3o2)cc1 | 500 | 0 |
| Cc1c(SCCc2ccc(C(C)(C)C)cc2)oc2ccccc2c1=O | 10 | 80 |
| CC(C)(C)c1ccc(CSc2oc3ccccc3c(=O)c2Cl)cc1 | 6 | 50 |
| CCc1c(SCc2ccc(C(C)(C)C)cc2)oc2ccccc2c1=O | > 200 | 0 |
| Cc1c(NCCc2ccc(C(C)(C)C)cc2)oc2ccccc2c1=O | 200 | 0 |
| Cc1c(S(=O)(=O)Cc2ccc(C(C)(C)C)cc2)oc2ccccc2c1=O | 160 | 0 |
| Cc1c(SCc2ccc(C(C)(C)C)cc2)oc2ccccc2c1=O | 8 | 100 |
| Cc1c(NCc2ccc(C(C)(C)C)cc2)oc2ccccc2c1=O | 20 | 0 |
